Reference: ChEMBL document CHEMBL1143578, “From 1-acyl-beta-lactam human cytomegalovirus protease inhibitors to 1-benzyloxycarbonylazetidines with improved antiviral activity. A straightforward approach to convert covalent to noncovalent inhibitors” (J Med Chem, 2005)

Experiments:
HEL [1] = test: Minimum cytotoxic concentration required to cause a microscopically visible alteration of HEL fibroblast cell morphology; format: functional; details: Homo sapiens
Method in brief: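 HEL cell morphology was examined under the microscope after compound exposure. MCC is the lowest concentration producing a detectable alteration in morphology.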

HEL [2] = test: Effective concentration required to inhibit human cytomegalo virus Davis induced cytopathicity in HEL fibroblast cell line after 7 days of postinfection; format: functional, cell-based; details: 168 h
Method in brief: (§1)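 Confluent HEL fibroblasts were infected with 100 PFU/well for 2 h, then residual virus was removed. Cells were incubated with a range of compound concentrations, in duplicate, for 7 days at 37 °C. Cells were ethanol-fixed and Giemsa-stained, and cytopathogenicity was scored microscopically. EC50 was read from plots of % cytopathogenicity against concentration.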

HEL [3] = test: Effective concentration required to inhibit human cytomegalo virus AD-169 induced cytopathicity in HEL fibroblast cell line after 7 days of postinfection; format: functional, cell-based; details: 168 h; method in brief: as §1
HEL [4] = test: Effective concentration required to reduce Varicella-Zoster virus 07/1(TK-) plaque formation after 5 days in HEL fibroblast cell line; format: functional, cell-based; details: Homo sapiens, 120 h
Method in brief: (§2)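 Confluent HEL cells were inoculated with VZV at 20 PFU/well for 2 h. Residual virus was removed and varying compound concentrations were added in duplicate. Plaques were counted after 5 days. EC50 is the concentration halving plaque formation relative to untreated controls.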

HEL [5] = test: Effective concentration required to reduce Varicella-Zoster virus OKA(TK) plaque formation after 5 days in HEL fibroblast cell line; format: functional, cell-based; details: Homo sapiens, 120 h; method in brief: as §2
HEL [6] = test: Cytotoxic concentration required to reduce HEL cell growth; format: functional; details: Homo sapiens
Method in brief: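 HEL cells seeded at 5 × 10³ cells/well and allowed to proliferate 24 h, then exposed to a range of compound concentrations for 3 days at 37 °C. Cell number was counted with a Coulter counter. CC50 is the concentration giving 50% growth reduction versus untreated controls, read from plots of cell number (% of control) against concentration.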

SMILES	MCC (HEL [1]) [µM]	EC50 (HEL [2]) [µM]	EC50 (HEL [3]) [µM]	EC50 (HEL [4]) [µM]	EC50 (HEL [5]) [µM]	CC50 (HEL [6]) [µM]
CC(C)(C)OC(=O)N1C(=O)CC1(Cc1ccccc1)C(=O)OC(C)(C)C (stereo not drawn)	> 200	> 200	> 200			
CC(C)(C)OC(=O)C1(Cc2ccccc2)CCN1C(=O)OCc1ccccc1 (stereo not drawn)	5	0.6	0.7	> 2	> 2	
C[C@H](NC(=O)C1(Cc2ccccc2)CCN1C(=O)OCc1ccccc1)C(=O)O (stereo partly drawn)	≥ 400	> 80	> 400	> 80	> 80	124
C[C@H](NC(=O)N1C(=O)C[C@]1(Cc1ccccc1)C(=O)O)c1ccccc1	> 200	> 200		111		
COC(=O)[C@@]1(Cc2ccccc2)CC(=O)N1C(=O)N[C@@H](C)c1ccccc1	> 50		> 50	> 50	> 50	> 50
C[C@@H](NC(=O)N1C(=O)C[C@]1(Cc1ccccc1)C(=O)OC(C)(C)C)c1ccccc1	> 200			> 50	> 50	
CC(C)(C)OC(=O)[C@]1(Cc2ccccc2)CC(=O)N1C(=O)Nc1ccccc1	200	50	50	13	33	
CC(C)(C)NC(=O)C1(Cc2ccccc2)CCN1C(=O)OCc1ccccc1 (stereo not drawn)	≥ 16	4.4	5.5	> 16	> 3.2	36
O=C1C[C@H](Cc2ccccc2)N1C(=O)NCc1ccccc1						> 250
C[C@H](NC(=O)C1(Cc2ccccc2)CCN1C(=O)OCc1ccccc1)C(N)=O (stereo partly drawn)	≥ 400	32	39	> 80	> 80	50
Nc1nc2c(ncn2COC(CO)CO)c(=O)[nH]1 [GANCICLOVIR]	> 1500					
C[C@H](NC(=O)N1C(=O)C[C@@]1(Cc1ccccc1)C(=O)OC(C)(C)C)c1ccccc1	200			20	37	
C[C@@H](NC(=O)N1C(=O)C[C@@]1(Cc1ccccc1)C(=O)OC(C)(C)C)c1ccccc1	200			23	> 50	
COC(=O)[C@@]1(Cc2ccccc2)CCN1C(=O)N[C@@H](C)c1ccccc1	> 50		> 20	> 50	> 50	> 50
C[C@H](NC(=O)N1C(=O)C[C@]1(Cc1ccccc1)C(=O)OC(C)(C)C)c1ccccc1	200			14	> 50	
